CHRM4 PAM: potentiates acetylcholine response at human M4 receptor; CHO-K1 hM4/Gqi5, Fluo-8 calcium fluorescence, ACh EC20; 0% = ACh EC20, 100% = maximal ACh; activation, % at 3 µM; 360,000 tested, 0.4% active;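 active = activation above its plate's cutoff, the mean activation of sample wells plus 3 SD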
Target sequence (P08173 whole entry, looked up): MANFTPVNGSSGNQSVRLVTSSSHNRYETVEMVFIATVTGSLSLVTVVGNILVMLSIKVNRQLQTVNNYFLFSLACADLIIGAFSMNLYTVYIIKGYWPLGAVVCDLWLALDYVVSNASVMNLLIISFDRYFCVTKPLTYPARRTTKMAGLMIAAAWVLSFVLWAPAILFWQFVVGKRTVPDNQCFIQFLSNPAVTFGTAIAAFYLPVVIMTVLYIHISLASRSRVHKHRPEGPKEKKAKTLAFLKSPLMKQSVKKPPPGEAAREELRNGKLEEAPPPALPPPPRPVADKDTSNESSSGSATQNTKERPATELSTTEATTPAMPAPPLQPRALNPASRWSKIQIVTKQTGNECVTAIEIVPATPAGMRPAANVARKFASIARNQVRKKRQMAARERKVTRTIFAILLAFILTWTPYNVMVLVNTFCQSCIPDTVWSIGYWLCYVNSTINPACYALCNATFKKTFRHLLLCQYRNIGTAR
TAAR1 antagonist: antagonists of human TAAR1 | Q96RJ0 | CHO RD-HGA16 TAAR1, Fluo-8 calcium fluorescence, antagonist | inhibition, % at 3 µM | 360,000 tested, 1.5% active | AID 624466;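 active = inhibition above a per-plate cutoff, the mean inhibition of test compounds on that plate plus 3 SD, cut at about 49% in these data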;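 also: 0% = DMSO plus EC80 beta-PEA response and 100% = DMSO alone without agonist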
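Test system: CHO RD-HGA16 cells bearing hTAAR1 | Reagent: β-PEA, EC80 | Compound dosing: 3 µM, single point | Schedule: Dye loading 75 min at 37 °C, then 30 min room temperature | Signal: Calcium fluorescence with Fluo-8 | Evaluation: Percent inhibition of PEA-evoked calcium signal, max/basal emission ratio | Control set: DMSO-only wells and EC80 β-PEA-stimulated wells | Repeats: Singlicate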
TAAR1 agonist: human TAAR1 agonism; Q96RJ0; CHO RD-HGA16 TAAR1, Fluo-8 calcium fluorescence; vehicle wells 0%, saturating PEA agonist 100%; activation, % at 3 µM; 360,000 tested, 0.99% active; AID 624467;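 active = activation above the mean activation of all test compounds in the run plus 3 SD, cut at about 38% in these data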
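Test system: RD-HGA16 (CHO) cells co-expressing Gα16 and hTAAR1 / Benchmarks: DMSO vehicle as 0%, PEA at EC100 as 100% / Repeats: no replicates (n 1) / Measure: % activation from peak over basal fluorescence ratio, DMSO-to-PEA scaled / Timing: 17-24 h plating, Fluo-8 75 min 37 °C, 30 min RT / Technique: kinetic Fluo-8 calcium fluorescence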
CHRM4 antagonist: CHRM4 antagonism in calcium assay; P08173; CHO-hM4 cells, ACh EC80, Fluo-8 calcium fluorescence; inhibition, % at 3 µM; 360,000 tested, 0.73% active;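 active = inhibition above its plate's cutoff, the mean inhibition of sample wells plus 3 SD, cut at about 27% in these data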;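 also: 0% = acetylcholine EC80 with DMSO and 100% = DMSO without agonist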
CHRM4 agonist: agonists of human muscarinic M4 receptor (CHRM4) | P08173 | CHO-K1 hM4/Gqi5, Fluo-8 calcium fluorescence; vehicle 0%, full acetylcholine response 100% | activation, % at 3 µM | 360,000 tested, 0.14% active;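 active = activation above the run mean over all test wells plus 3 SD, cut at about 32% in these data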;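 also: peak over basal fluorescence ratio per well then scaled between controls; 0% = DMSO wells and 100% = acetylcholine at EC100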
* marks the source's active call; other numbers are inactive results; . = no result given. An excerpt weighted towards active compounds, which were near 3% of everything screened.

SMILES | CHRM4 PAM | TAAR1 antagonist | TAAR1 agonist | CHRM4 antagonist | CHRM4 agonist
O=C(COC(=O)c1ccc(Br)o1)Nc1ccc(Br)cc1 | 6 | 9 | 40* | -6 | -1
COc1ccc(NC(=O)Nc2nnc(-c3ccncc3)s2)cc1 | 1 | 49* | 17 | -7 | 9
CCN1C(=O)N(C(C)=O)[C@H]2C[C@H](C(=O)N3CCCC3)[C@H](C)[C@H](c3ccccc3)C[C@H]21 | . | -26 | 2 | . | .
O=C(N[C@H](Cc1ccccc1)C(=O)N(CCC1=CCCCC1)CC1CC1)[C@H]1O[C@@H](n2ccc(=O)[nH]c2=O)[C@H](O)[C@@H]1O | . | -5 | 0 | . | .
Nc1ccc(CSc2ccc(Cl)cc2)c(Cl)c1 | 2 | -28 | 4 | -7 | 0
COc1ccc(/C=C/C(=O)CC(O)(c2ccccc2)C(F)(F)F)cc1 (configuration not stated) | -14 | 5 | 3 | -1 | 1
COc1ccc(OC)c(C(=O)CCCC(=O)c2cc(OC)ccc2OC)c1 | -6 | 14 | 1 | 31* | 2
O=C(Nc1ccc([N+](=O)[O-])cc1)Nc1ccc(OC(F)F)c(Cl)c1 | -13 | 60* | 8 | 17 | 11
COc1ccc(O)c(C(=O)/C=C/c2cc3ccccc3o2)c1 | 19* | -6 | 4 | -16 | 1
Oc1ccc(CNCC2COc3ccccc3O2)cc1 (configuration not stated) | -4 | -1 | 38* | 5 | 1
CC1Cc2ccccc2N1S(=O)(=O)c1cccc(C(=O)N2CCN(c3ncccn3)CC2)c1 (configuration not stated) | -7 | 19 | 9 | -5 | 13
CCNC(=O)c1ccccc1SCc1ccccc1 | 1 | 0 | 8 | 7 | 0
O=C(Cn1cnc2c(OCc3ccccc3)ncnc21)NCCc1c[nH]c2ccccc12 | 1 | -9 | 9 | 4 | 5
C=CCC[C@@H](Cc1ccc(F)cc1)C(=O)OC[C@@H](NC(=O)[C@H](CC=C)CC(=O)N(CCO)Cc1ccccc1)c1ccccc1 | -6 | 61* | 4 | 8 | 7
Cc1cc(OC(C)C(=O)NC2CC(C)(C)NC(C)(C)C2)c2c(C)c(C)c(=O)oc2c1 (configuration not stated) | 3 | 11 | 0 | 6 | 1

Compound activity (PubChem)
